This note sets out measurements from ChEMBL document CHEMBL1124441, “Synthesis of congeners and prodrugs. 3. Water-soluble prodrugs of taxol with potent antitumor activity” (1989).

Structures are written as SMILES.

Assay [1] concerns B16. The experiment in a line: Antitumor activity in B16 Melanoma system animals is indicated by survivors on day 4 at a dose of 12.25 mg/kg intraperitoneally. The assay is classed as functional, Mus musculus. The following applies: route intraperitoneal. The method in brief: (§1)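 B16 melanoma, 10^6 cells inoculated ip on day 0. Ip treatment started day 1, schedule Q01Dx09 (one dose daily for 9 days). The score is live animals on day 4 over total animals; early deaths are taken as drug toxicity.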

In assay [2] the test system is B16. The assay is described as follows: Percent of median lifetime of test animals divided by the median lifetime of control animals at a dose of 6.13 mg/kg intraperitoneally. Conditions: route intraperitoneal. The assay is classed as functional, Mus musculus. In a few lines: (§2)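 B16 melanoma, 10^6 cells ip on day 0, ip treatment from day 1, Q01Dx09 (single dose daily for 9 days). %T/C is median lifetime of treated over untreated tumored controls, times 100. Early deaths are assessed on day 4 for toxicity. Cures are animals alive on the last test day.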

The subject of assay [3] is B16. The assay is described as follows: Difference in body weight in grams between test and control animals at a dose of 6.13 mg/kg intraperitoneally. The assay is classed as functional, Mus musculus. The following applies: route intraperitoneal. In a few lines:
(§3)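 B16 melanoma, 10^6 cells ip on day 0, then ip dosing from day 1, once daily for 9 days (Q01Dx09). The value is the body-weight difference in grams, treated minus tumored control animals.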

Assay [4] concerns B16. The experiment in a line: Antitumor activity in B16 Melanoma system animals is indicated by survivors on day 4 at a dose of 6.13 mg/kg intraperitoneally. The assay is classed as functional, Mus musculus. Conditions: route intraperitoneal. The method in brief: as §1
In assay [5] the test system is B16. The assay is described as follows: Antitumor activity in B16 Melanoma system animals is indicated by survivors on day 4 at a dose of 49 mg/kg intraperitoneally. The assay is classed as functional, Mus musculus. The following applies: route intraperitoneal. The method in brief: as §1
Assay [6] deals with B16. The experiment in a line: Percent of median lifetime of test animals divided by the median lifetime of control animals at a dose of 12.25 mg/kg intraperitoneally. The assay is classed as functional, Mus musculus. Conditions: route intraperitoneal. In a few lines:
as §2

The subject of assay [7] is B16. The experiment in a line: Difference in body weight in grams between test and control animals at a dose of 49 mg/kg intraperitoneally. The assay is classed as functional, Mus musculus. The following applies: route intraperitoneal. In a few lines: as §3
The subject of assay [8] is B16. The experiment in a line: Antitumor activity in B16 Melanoma system animals is indicated by survivors on day 4 at a dose of 24.5 mg/kg intraperitoneally. The assay is classed as functional, Mus musculus. Conditions: route intraperitoneal. The method in brief: as §1
The subject of assay [9] is B16. The experiment in a line: Percent of median lifetime of test animals divided by the median lifetime of control animals at a dose of 49 mg/kg intraperitoneally. The following applies: route intraperitoneal. The assay is classed as functional, Mus musculus. The method in brief: as §2
Assay [10] deals with B16. The assay is described as follows: Difference in body weight in grams between test and control animals at a dose of 12.25 mg/kg intraperitoneally. The assay is classed as functional, Mus musculus. The following applies: route intraperitoneal. The method in brief: as §3
The subject of assay [11] is B16. The experiment in a line: Difference in body weight in grams between test and control animals at a dose of 24.5 mg/kg intraperitoneally. The following applies: route intraperitoneal. The assay is classed as functional, Mus musculus. The method in brief:
as §3

The subject of assay [12] is B16. The experiment in a line: Percent of median lifetime of test animals divided by the median lifetime of control animals at a dose of 24.5 mg/kg intraperitoneally. The assay is classed as functional, Mus musculus. The following applies: route intraperitoneal. The method in brief: as §2
The test system of assay [13] is B16. The assay is described as follows: Percent of median lifetime of test animals divided by the median lifetime of control animals at a dose of 2.5 mg/kg intraperitoneally. Conditions: route intraperitoneal. The assay is classed as functional, Mus musculus. The method in brief:
(§4)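 B16 melanoma inoculated ip (10⁶ cells) on day 0. Daily ip treatment for 9 days (Q01Dx09) begins day 1, dosed per injection in mg/kg. %T/C is the median lifespan of treated animals divided by that of tumored untreated controls, ×100. Cures are animals alive on the last test day. Toxic deaths are assessed on day 4.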

Assay [14] deals with B16. The assay is described as follows: (§5) Difference in body weight in grams between test and control animals at a dose of 20 mg/kg intraperitoneally. The assay is classed as functional, Mus musculus. Conditions: route intraperitoneal. In a few lines: (§6)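 B16 melanoma system: 10⁶ tumor cells inoculated ip on day 0. Drug given ip once daily for 9 days (Q01Dx09) starting day 1, dose as mg/kg body weight per injection. Read-out is the body-weight difference in grams, treated minus control animals. Early deaths, taken as toxicity, are scored on day 4.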

Assay [15] concerns B16. The experiment in a line: Antitumor activity in B16 Melanoma system animals is indicated by survivors on day 4 at a dose of 1.25 mg/kg intraperitoneally. The assay is classed as functional, Mus musculus. The following applies: route intraperitoneal. The method in brief:
as §1

In assay [16] the test system is B16. The assay is described as follows: Percent of median lifetime of test animals divided by the median lifetime of control animals at a dose of 5 mg/kg intraperitoneally. The assay is classed as functional, Mus musculus. Conditions: route intraperitoneal. In a few lines: as §4
The subject of assay [17] is B16. The assay is described as follows: Antitumor activity in B16 Melanoma system animals is indicated by survivors on day 4 at a dose of 2.5 mg/kg intraperitoneally. Also noted: reference not given here. Conditions: route intraperitoneal. The assay is classed as functional, Mus musculus. In a few lines:
as §1

Assay [18] concerns B16. The experiment in a line: Antitumor activity in B16 Melanoma system animals is indicated by survivors on day 4 at a dose of 10 mg/kg intraperitoneally. Set-up: reference not given here. The following applies: route intraperitoneal. The assay is classed as functional, Mus musculus. In a few lines:
as §1

Assay [19] deals with B16. The experiment in a line: Percent of median lifetime of test animals divided by the median lifetime of control animals at a dose of 20 mg/kg intraperitoneally. The assay is classed as functional, Mus musculus. Conditions: route intraperitoneal. The method in brief: as §4
Assay [20] deals with B16. The experiment in a line: Difference in body weight in grams between test and control animals at a dose of 1.25 mg/kg intraperitoneally. The following applies: route intraperitoneal. The assay is classed as functional, Mus musculus. In a few lines: as §6
Assay [21] concerns B16. The assay is described as follows: Percent of median lifetime of test animals divided by the median lifetime of control animals at a dose of 10 mg/kg intraperitoneally. The assay is classed as functional, Mus musculus. The following applies: route intraperitoneal. The method in brief: as §4
In assay [22] the test system is B16. The experiment in a line: (§7) Difference in body weight in grams between test and control animals at a dose of 2.5 mg/kg intraperitoneally. Conditions: route intraperitoneal. The assay is classed as functional, Mus musculus. In a few lines: as §6
In assay [23] the test system is B16. The experiment in a line: Percent of median lifetime of test animals divided by the median lifetime of control animals at a dose of 1.25 mg/kg intraperitoneally. Conditions: route intraperitoneal. The assay is classed as functional, Mus musculus. The method in brief:
as §4

The subject of assay [24] is B16. The assay is described as follows: Antitumor activity in B16 Melanoma system animals is indicated by survivors on day 4 intraperitoneally. The following applies: Mus musculus, route intraperitoneal.
Assay [25] relates to B16. The assay is described as follows: (§8) Difference in body weight in grams between test and control animals at a dose of 5 mg/kg intraperitoneally. The assay is classed as functional, Mus musculus. Conditions: route intraperitoneal. In a few lines:
as §6

Assay [26] deals with B16. The experiment in a line: Antitumor activity in B16 Melanoma system animals is indicated by survivors on day 4 at a dose of 5 mg/kg intraperitoneally. Conditions: route intraperitoneal. The assay is classed as functional, Mus musculus. The method in brief: as §1
Assay [27] concerns B16. The experiment in a line: (§9) Difference in body weight in grams between test and control animals at a dose of 10 mg/kg intraperitoneally. The assay is classed as functional, Mus musculus. The following applies: route intraperitoneal. In a few lines:
as §6

For assay [28], the system named is B16. The experiment in a line: Difference in body weight in grams between test and control animals at a dose of 1.2 mg/kg intraperitoneally. The assay is classed as functional, Mus musculus. Conditions: route intraperitoneal. In a few lines: as §3
The subject of assay [29] is MX1. The assay is described as §9. Conditions: route intraperitoneal. The assay is classed as functional, Mus musculus.
Assay [30] concerns MX1. The description is as §8. The assay is classed as functional, Mus musculus. The following applies: route intraperitoneal.
The test system of assay [31] is B16. The assay is described as follows: Antitumor activity in B16 Melanoma system animals is indicated by survivors on day 4 at a dose of 1.2 mg/kg intraperitoneally. The following applies: route intraperitoneal. The assay is classed as functional, Mus musculus. The method in brief:
as §1

The test system of assay [32] is MX1. The assay is described as §7. The assay is classed as functional, Mus musculus. Conditions: route intraperitoneal.
In assay [33] the test system is MX1. The description is as §5. The following applies: route intraperitoneal. The assay is classed as functional, Mus musculus.
Assay [34] relates to MX1. The assay is described as follows: Difference in body weight in grams between test and control animals at a dose of 40 mg/kg intraperitoneally. The assay is classed as functional, Mus musculus. The following applies: route intraperitoneal.
Assay [35] relates to B16. The assay is described as follows: Antitumor activity in B16 Melanoma system animals is indicated by survivors on day 4 at a dose of 20 mg/kg intraperitoneally. The assay is classed as functional, Mus musculus. Set-up: reference not given here. The following applies: route intraperitoneal. In a few lines:
as §1

For `CC(=O)OC1C(=O)[C@@]2(C)[C@H]([C@H](OC(=O)c3ccccc3)[C@]3(O)CC(OC(=O)C(OC(=O)CCCC(=O)[O-])C(NC(=O)c4ccccc4)c4ccccc4)C(C)=C1C3(C)C)[C@]1(OC(C)=O)CO[C@@H]1C[C@@H]2O.[Na+]` (some centres not stated), the Activity in [1] is 8; in assay [4], 8; in [5], 7; in [8], 7. Further, the T/C came to 159% in [2], 192% in assay [6], 339% in assay [9] and 225% in assay [12]. For the same molecule, the Weight difference came to 0.4 g in [3], 0.8 g in assay [7], 0.6 g in assay [10] and 1.5 g in assay [11].

With `CC(=O)OC1C(=O)[C@]2(C)C(O)C[C@H]3OC[C@@]3(OC(C)=O)[C@H]2[C@H](OC(=O)c2ccccc2)[C@]2(O)CC(OC(=O)[C@@H]3OC(=O)N(C(=O)c4ccccc4)[C@H]3c3ccccc3)C(C)=C1C2(C)C` (some centres not stated), the T/C in assay [13] is 88%; in [16], 95%; in assay [19], 98%; in [21] it was 100%; in [23], 94%. Moreover, the Weight difference in [14] is -0.2 g; in assay [20], -0.2 g; in [22] it was -0.3 g; in [25] it was 0 g; in [27], -0.1 g. Moreover, the Activity in assay [15], in [17], in [18] and in assay [24] was 10 throughout. In addition, the “Survivors on day 4” value in [26] is given as 10.

For `CC(=O)OC1C(=O)[C@@]2(C)[C@H]([C@H](OC(=O)c3ccccc3)[C@]3(O)CC(OC(=O)C(OC(=O)CCCC(=O)NCCCN(C)C)C(NC(=O)c4ccccc4)c4ccccc4)C(C)=C1C3(C)C)[C@]1(OC(C)=O)CO[C@@H]1C[C@@H]2O.Cl` (some centres not stated), the T/C in assay [13] stood at 129%; in assay [16] it was 188%; in assay [19], 352%; in assay [21], 352%; in assay [23], 123%. For the same molecule, the Weight difference in [28] is -0.1 g; in [14], 0 g; in assay [29], -2.2 T-C; in assay [30] it was 0.1 T-C; in assay [32], -0.6 T-C; in [22], -0.1 g. Besides, the Weight difference in assay [33] is 0.3 T-C; in assay [34], -5.9 T-C; in assay [25], 0.1 g; in assay [27], -0.1 g. Further, the Activity in assay [17], in assay [18], in assay [31] and in assay [35] was 10 throughout. In addition, in assay [26], the “Survivors on day 4” value is 10.
